Source: PubChem
Diaphorase inh: diaphorase inhibitors and chemical oxidizers, primary screen, counter-screen for diaphorase-coupled primary assays, biochemical, uHTS, resorufin fluorescence. 0.69% of 190,000 active. diaphorase resazurin-to-resorufin fluorescence, NADH, 16 min; bacterial (C. kluyveri) enzyme, not human. inhibition, % at 20 µM;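 active = primary screen inhibition at 20 µM above a set limit, cut at about 50% in these data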;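 note: plate controls were DMSO with full reaction for no effect and wells lacking NADH for full effect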
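Benchmarks: positive control wells lacking NADH, neutral wells with DMSO only. System: bacterial diaphorase enzyme (C. kluyveri). Input: 0.14 U/mL diaphorase, enzyme working solution. Detection: resorufin fluorescence, excitation 544 nm, emission 590 nm. Times: 16-min room-temperature incubation before reading.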
ROMK primary: ROMK potassium channel modulators, primary screen, cell-based, thallium flux, MLSMR library | B-score at 10 µM | Tet-inducible ROMK, thallium flux fluorescence; actives lie on both sides | 2% of 130,000 active;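 active = signal ratio slope over the read window, or its plate-corrected B-score, at least 3 SD from the plate mean, either direction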;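 note: B-score of the F/F0 ratio slope over 7 to 12 s after thallium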
WT yeast gro inh: growth inhibition of WT strain, primary screen, mitochondrial fusion inhibitor project, WT and mutant strains, chemical genetic | mitochondrial fusion phenotypic screen | inhibition, % at 10 µM | 2.1% of 190,000 active | AID 1362, 2008; in the data active = inhibition above about 58%; tested in S. cerevisiae
Diaphorase act: compounds boosting diaphorase resazurin reduction – biochemical, uHTS, resorufin fluorescence, counter-screen for diaphorase-coupled primary assays, primary screen. Diaphorase/resazurin coupled assay, 16 min; active compounds read high; 1 = vehicle wells, 0 = NADH-free wells. activation factor at 20 µM. 0.005% of 190,000 active. AID 1229, 2008;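 active = diaphorase activity raised at least twofold by the compound at 20 µM; inactive = activation factor below 2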
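Assay system: Purified diaphorase enzyme from Clostridium kluyveri | Amount: Enzyme 0.07 U/mL final | Dosing: Compound 20 µM once, DMSO 1% | Timing: 16 min reaction at room temperature | Detection: Fluorescence, excitation 544 nm and emission 590 nm | Evaluation: Higher resorufin formation from activation or reduction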
Lmaj promast: Leishmania major promastigote growth inhibition, primary screen. 9% of 200,000 active. Leishmania major promastigotes, resazurin fluorescence viability. inhibition, % at 10 µM. AID 1063, 2008; in the data active = inhibition above about 50%;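 note: promastigotes grown with compound for 44 hours at 28 °C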
Cl transport mod: KCC2 cotransporter modulators, thallium flux, primary screen, cell-based, HEK293 KCC2, FluoZin-2 fluorescence, MLSMR; KCC2 cells, thallium flux FluoZin-2 fluorescence; B-score of Tl+ flux slope (higher = more flux/activation; lower = inhibition) at 10 µM; 2.2% of 190,000 active;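 active = thallium flux slope and its plate-corrected score both differing from the plate sample mean at a set confidence after two filtering rounds, in either direction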;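 note: slope of fluorescence scaled to starting intensity during 10 to 20 s after thallium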
Active calls of the source: *; i = inactive; / = not tested or not shown; ! = a repeat was not active. Compounds with a hit are over-represented: about 12% of the library has one in this group of screens.

SMILES	Diaphorase inh	ROMK primary	WT yeast gro inh	Diaphorase act	Lmaj promast	Cl transport mod
Cc1ccccc1N=Nc1c(C)[nH]n(-c2ccccc2)c1=O	18.2	0.442	-6.2	0.8	-6.2	0.9
Cc1[nH]c2ccccc2c1C(=O)C(=O)N1CCN(C)CC1	-7.0	0.348	-1.1	1.1	5.3	-0.273
Cn1c(-c2ccc(N)cc2)nc2ccccc21	3.7	/	26.9	1	-1.2	0.424
COc1cc(CNCc2ccccn2)ccc1OCc1ccc(Cl)c(Cl)c1	-28.2	-1.79	72.2*	1.3	100.0*	3.74
O=C(NCCNc1ccc([N+](=O)[O-])cc1C(F)(F)F)c1ccc(F)cc1	18.4	/	7.4	0.8	56.0*	-3.24
Cc1ccc(C23CC4CC(CC(NC(=O)N5CCN(C)CC5)(C4)C2)C3)cc1	3.5	/	12.8	1	84.5*	-0.736
Cc1nc2cc3c(cc2c(C)c1C(=O)OC(C)C)OCO3	16.4	-0.119	-16.6	0.8	1.1	0.232
O=C(Nc1cccc([N+](=O)[O-])c1)C1CC(=O)N(C2CCCCC2)C1 (stereo not given)	5.6	0.0827	-3.4	0.9	-5.0	1.71
Fc1cccc(NC(=S)Nc2cccnc2)c1	14.4	-1.33	2.2	0.9	11.4	0.149
COc1cccc(C2=CC(c3ccccc3)n3nnnc3N2)c1 (stereo not given)	7.1	1.25	68.1*	0.9	44.5	-1.48
O=C(/C=C/c1cccc(Cl)c1)Nc1ncccn1	4.8	/	-6.6	1	4.3	1.46
COc1cccc(C(=O)O/N=C/c2ccc(Sc3ccc(C)cc3)nc2)c1	14.2	0.881	0.5	0.9	2.0	/
CCN1C(=O)C(CC(=O)Nc2ccc(OC)cc2)N(CCN2CCOCC2)C1=S (stereo not given)	/	/	/	/	/	-0.192
COc1ccc(S(=O)(=O)N2CCN(c3ccc4nnc(-c5ccccc5)n4n3)CC2)cc1	52.8*	/	1.3	0.5	49.9	/
OCC1(Cc2cccc(Cl)c2)CCCN(Cc2cnn(-c3ccccc3)c2)C1 (stereo not given)	18.9	/	13.2	0.8	84.9*	-0.44
COc1ccc(C)cc1S(=O)(=O)n1ccnc1C	12.0	1.02	18.1	0.9	-1.1	1.07
CC1(C)CC2CC(C)(CN2C(=S)Nc2ccccc2)C1 (stereo not given)	7.9	/	34.6	0.9	9.2	0.447
O=C(O)c1cccc(NS(=O)(=O)c2ccc(Cl)c(C(=O)O)c2)c1	10.8	/	15.9	0.9	-13.5	1.06
CCCn1c(SCC(=O)N2c3ccccc3Sc3ccccc32)nc2c1c(=O)n(C)c(=O)n2C	15.7	-0.279	-0.2	0.8	61.8*	/
O=S(=O)(c1ccc(N2CCN(CCO)CC2)nc1)N1CCCCC1	16.7	/	-1.6	0.8	60.2*	0.677
CCn1c2c(c(=N)c3c1CCC3)CCCC2	/	/	/	/	/	-0.243
O=C(N/N=C/c1cc(Br)ccc1O)c1ccncc1	/	-0.417	/	/	/	-1.89
C/C(=C\c1ccccc1)CN(C)CCN(C)C	0.0	/	-11.5	1	96.6*	/
Cc1nonc1OCCn1c([N+](=O)[O-])cnc1C	9.4	0.0177	-15.6	0.9	-1.4	0.275
CC(=O)C1=C(c2ccccc2)NC(=O)NC1c1ccc(O)c(O)c1 (stereo not given)	53.9*	0.241	4.0	0.5	-4.2	-0.737
SMILES	Diaphorase inh	ROMK primary	WT yeast gro inh	Diaphorase act	Lmaj promast	Cl transport mod
CCn1c2ccccc2c2cc(/C=N/n3cn[nH]c3=S)ccc21	61.6*	/	52.1	0.4	3.5	22.5*
COc1ccc(CNc2cc(NCCCO)c([N+](=O)[O-])c3nonc23)cc1	60.7*	-1.55	5.9	0.4	66.7*	-0.578
O=C(OCCN1CCCCC1)c1ccccc1Cl	-5.1	/	-26.1	1.1	0.6	0.161
CCN(CC)C(=O)CSc1nnc(-c2ccccc2)c(-c2ccccc2)n1	16.6	0.442	6.5	0.8	-1.9	-1.14
C(=N\C(/N=C/c1ccco1)c1ccco1)/c1ccco1	31.9	/	-14.3	0.7	-3.2	0.528
Cc1ccccc1OCC(O)Cn1c(=N)n(CCN2CCOCC2)c2ccccc21 (stereo not given)	8.0	-1.91	-10.0	0.9	51.3*!	0.0336
O=C1/C(=C/c2ccncc2)CCC/C1=C\c1ccncc1	5.6	-3.32*	63.9*	0.9	100.7*	-1.18
C[C@@H]1C=C(C(=O)O)O[C@H](OCc2ccc(CO)cc2)C1	21.0	/	-1.4	0.8	1.1	0.486
COc1cccc(-c2cn3nc(C)c(C)nc3n2)c1	-7.9	/	27.4	1.1	-1.5	/
CCOC(=O)c1ccc(Cl)c(NC(=O)c2cccnc2)c1	-8.9	/	-1.4	1.1	-5.2	/
O=C(CSCc1ccccc1Cl)N1CCN(c2ccccn2)CC1	5.0	-1.43	-4.2	0.9	60.2*	0.352
Cc1cc(C)c(S(=O)(=O)Nc2cc(SCC(=O)O)c(O)c3ccccc23)cc1C	48.9	-0.658	35.8	0.5	99.3*	-0.766
CC(=O)N1CSCC1C(=O)NNS(=O)(=O)c1ccccc1 (stereo not given)	/	/	/	/	/	0.96
Cc1cc(C)n(C(=O)c2cc(F)c(F)cc2C)n1	8.6	-0.0871	-20.4	0.9	-0.5	-0.148
CCCNC(=O)Cn1c(=O)/c(=C\c2ccc(-c3ccc([N+](=O)[O-])cc3)o2)s/c1=C\C(=O)C(C)(C)C	2.9	/	8.5	1	73.1*	i
COc1ccc(Br)cc1/C(C)=N/NC1=NCCN1	4.2	-1.17	9.4	1	52.1*	-1.19
COc1ccc(N(C(=O)c2ccn[nH]2)C(C(=O)NC(C)(C)C)c2ccc(F)cc2)cc1 (stereo not given)	8.0	0.0906	-26.4	0.9	80.5*	0.0059
CC(C)c1ccc(/C=C/C(=O)NCCCc2ccccc2)cc1	6.7	-0.279	60.8*	0.9	-0.5	-1.39
COc1ccccc1-c1nc(SCC(=O)NCC2CCCO2)c2c(=O)n(C)c(=O)n(C)c2n1 (stereo not given)	16.9	0.473	-0.2	0.8	15.7	-0.0814
C(=Nc1cccc2c(N=Cc3ccco3)cccc12)c1ccco1	81.3*	-0.637	11.2	0.2	16.5	0.187
COC(=O)c1ccccc1NC(=O)CSCC(=O)Nc1ccccc1	11.7	-0.594	3.5	0.9	-2.2	-1.31
COc1ccc(-n2c(C)cc(-c3csc(NC(=O)c4ccc(S(=O)(=O)N(C)C)cc4)n3)c2C)cc1	17.0	0.0968	-11.9	0.8	62.8*	-0.333
Cc1ccccc1-n1c(SCC(=O)N2CCN(c3ccccc3)CC2)nnc1-c1ccncc1	11.9	/	19.8	0.9	62.1*	0.185
